≈ marks a conversion by molar mass, not a printed value.

Consider 35 molecules from ChEMBL document CHEMBL1681754, “Synthesis, structure, molecular docking, and structure-activity relationship analysis of enamines: 3-aryl-4-alkylaminofuran-2(5H)-ones as potential antibacterials” (Bioorg Med Chem, 2011).

Experiment [1] in a line: Inhibition of Staphylococcus aureus tyrosyl-tRNA synthetase by aminoacylation assay. A digest of the protocol: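 S. aureus TyrRS overexpressed in E. coli and purified (~98% by SDS–PAGE). Enzyme (0.2 nM) preincubated with a range of inhibitor concentrations for 10 min at room temperature, then prewarmed mix added at 37 °C. TCA-precipitated charged tRNA counted by scintillation; IC₅₀ is the concentration halving activity.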

Another experiment relates to Streptococcus pneumoniae. Put plainly: Antimicrobial activity against Streptococcus pneumoniae R6 by broth microdilution method. It counts as functional. (In general: Broth dilution looks for growth in wells or tubes with falling amounts of substance.)
In another experiment the test system is Escherichia coli. In words: Antimicrobial activity against Escherichia coli ATCC 35218 after 24 hrs by MTT assay. It counts as functional. The note with it: ATCC 35218, 24 h. The method, boiled down: (§1)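 MTT colorimetric broth microdilution in LB medium. Compounds serially diluted in sterile medium (50% v/v DMSO in PBS). Inoculum approx. 10⁵ cfu/mL, 37 °C for 24 h. Then 50 µL PBS with 2 mg/mL MTT added per well, 4–5 h at room temperature. After a further 12 h at room temperature, OD read at 550 nm to give MIC₅₀.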
In general terms: Formazan colour is commonly taken as a measure of viable cells.

A further experiment concerns Staphylococcus aureus. In words: Antimicrobial activity against Staphylococcus aureus ATCC 25923 after 24 hrs by MTT assay. It counts as functional. The settings on record: ATCC 25923, 24 h. A digest of the protocol:
as §1

The subject of a further experiment is Candida albicans. Put plainly: Antimicrobial activity against Candida albicans ATCC 10231 after 48 hrs by MTT assay. The class given is functional. The note with it: ATCC 10231, 48 h. A digest of the protocol: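 Antifungal MTT colorimetric microdilution in RPMI-1640 medium. Compounds serially diluted in sterile medium (50% v/v DMSO in PBS). Inoculum approx. 10⁵ cfu/mL, plates at 27 °C for 48 h. Then PBS with 2 mg/mL MTT added, 4–5 h at room temperature. After a further 12 h, OD read at 550 nm to give MIC₅₀.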

The next experiment relates to Bacillus subtilis. Put plainly: Antimicrobial activity against Bacillus subtilis ATCC 6633 after 24 hrs by MTT assay. It counts as functional. The note with it: ATCC 6633, 24 h. The method, boiled down: as §1

On to `N[C@@H](Cc1ccc(O)cc1)C(=O)N[C@H](C(=O)O)[C@H]1[C@H](O)[C@](O)(CO)[C@@H](O)CN1O`, for which half-maximal inhibition in experiment [1] (IC50) was put at 0.003 µM. The molecule also gave a minimal inhibitory concentration (MIC) in the experiment with Streptococcus pneumoniae of more than 64 µg/mL.
In the case of `O=C1OCC(NCc2ccccc2)=C1c1cccc(Cl)c1`, the MIC50 in the experiment with Escherichia coli (read-out: MIC50) was more than 100 µg/mL; against Staphylococcus aureus, 25.3 µg/mL (≈ 84.4 µM); with Candida albicans, 83.9 µg/mL (≈ 280 µM); with Bacillus subtilis, more than 100 µg/mL. This molecule returned a 50% inhibitory concentration (IC50) in experiment [1] of 8.9 µM.
Consider `O=C1OCC(N2CCCC2)=C1c1ccc(Br)cc1`, for which the MIC50 was more than 100 µg/mL in the experiment on Escherichia coli (read-out: MIC50), 37.1 µg/mL (≈ 120 µM) in the experiment with Staphylococcus aureus, 49.8 µg/mL (≈ 162 µM) against Candida albicans and 50 µg/mL (≈ 162 µM) in the experiment on Bacillus subtilis.
As to `O=C1OCC(N2CCCCC2)=C1c1ccc(Br)cc1`, the MIC50 in the experiment with Escherichia coli (read-out: MIC50) was more than 100 µg/mL; with Staphylococcus aureus, 21.8 µg/mL (≈ 67.7 µM); against Candida albicans, 74.4 µg/mL (≈ 231 µM); against Bacillus subtilis, more than 100 µg/mL. Besides, inhibition in experiment [1] was half-maximal at 7.7 µM (IC50).
Take `O=C1OCC(N2CCOCC2)=C1c1ccc(Br)cc1`: the MIC50 in the experiment on Escherichia coli (read-out: MIC50) is more than 100 µg/mL; against Staphylococcus aureus it was 42.6 µg/mL (≈ 131 µM); against Candida albicans it was 89.7 µg/mL (≈ 277 µM); in the experiment with Bacillus subtilis it was 91.8 µg/mL (≈ 283 µM).
On to `O=C1OCC(N2CCNCC2)=C1c1ccc(Br)cc1`, for which the MIC50 in the experiment on Escherichia coli (read-out: MIC50) is more than 100 µg/mL; against Staphylococcus aureus, 54.7 µg/mL (≈ 169 µM); against Candida albicans, 77.4 µg/mL (≈ 239 µM); against Bacillus subtilis it was 78.5 µg/mL (≈ 243 µM).
Turning to `O=C1OCC(NCCN2CCOCC2)=C1c1ccc(Br)cc1`, the MIC50 in the experiment on Escherichia coli (read-out: MIC50) was more than 100 µg/mL; against Staphylococcus aureus, 9.7 µg/mL (≈ 26.4 µM); against Candida albicans it was 3.5 µg/mL (≈ 9.53 µM); with Bacillus subtilis, 24.7 µg/mL (≈ 67.3 µM). In experiment [1], this molecule yielded a concentration for half-maximal inhibition (IC50) of 3.3 µM.
The like results for `O=C1OCC(NC2CCCCC2)=C1c1ccc(Br)cc1` were, in that order, more than 100 µg/mL, 27.8 µg/mL (≈ 82.7 µM), 62.8 µg/mL (≈ 187 µM), 86.7 µg/mL (≈ 258 µM) and 14.5 µM.
Regarding `CCCNC1=C(c2ccc(Br)cc2)C(=O)OC1`, the MIC50 in the experiment on Escherichia coli (read-out: MIC50) is more than 100 µg/mL; against Staphylococcus aureus, 87.2 µg/mL (≈ 294 µM); in the experiment with Candida albicans it was more than 100 µg/mL; in the experiment with Bacillus subtilis, more than 100 µg/mL.
For `CCCCNC1=C(c2ccc(Br)cc2)C(=O)OC1`, the MIC50 in the experiment with Escherichia coli (read-out: MIC50), in the experiment on Staphylococcus aureus, against Candida albicans and with Bacillus subtilis was more than 100 µg/mL each time.
With `CN(C)C1=C(c2ccc(Br)cc2)C(=O)OC1`, the MIC50 in the experiment with Escherichia coli (read-out: MIC50), against Staphylococcus aureus, against Candida albicans and in the experiment on Bacillus subtilis was more than 100 µg/mL throughout.
As for `O=C1OCC(NCc2ccccc2)=C1c1ccc(Br)cc1`, the MIC50 is more than 100 µg/mL with Escherichia coli (read-out: MIC50), 57.6 µg/mL (≈ 167 µM) with Staphylococcus aureus, more than 100 µg/mL in the experiment on Candida albicans and more than 100 µg/mL in the experiment on Bacillus subtilis.
Regarding `O=C1OCC(NNc2ccc([N+](=O)[O-])cc2)=C1c1ccc(Br)cc1`, the MIC50 in the experiment with Escherichia coli (read-out: MIC50) is 79.4 µg/mL (≈ 203 µM); against Staphylococcus aureus, 0.42 µg/mL (≈ 1.08 µM); against Candida albicans, 5.2 µg/mL (≈ 13.3 µM); with Bacillus subtilis it was 9.5 µg/mL (≈ 24.3 µM). In experiment [1], this molecule yielded an IC50 of 0.12 µM.
The like results for `O=C1OCC(NNc2ccc([N+](=O)[O-])cc2)=C1c1ccccc1` were, in that order, more than 100 µg/mL, 0.85 µg/mL (≈ 2.73 µM), 13.1 µg/mL (≈ 42.1 µM), 15.6 µg/mL (≈ 50.1 µM) and 0.24 µM.
`O=C1OCC(N2CCCC2)=C1c1ccc(Cl)cc1`: the MIC50 was more than 100 µg/mL in the experiment with Escherichia coli (read-out: MIC50), 88.4 µg/mL (≈ 335 µM) against Staphylococcus aureus, more than 100 µg/mL against Candida albicans and more than 100 µg/mL against Bacillus subtilis.
In the case of `O=C1OCC(N2CCCC2)=C1c1cccc(Cl)c1`, the MIC50 in the experiment on Escherichia coli (read-out: MIC50) was more than 100 µg/mL; in the experiment with Staphylococcus aureus it was 12.6 µg/mL (≈ 47.8 µM); in the experiment on Candida albicans it was 71.2 µg/mL (≈ 270 µM); against Bacillus subtilis, 87.4 µg/mL (≈ 331 µM). The same molecule had an IC50 in experiment [1] of 5.6 µM.
Taken in the same sequence, the figures for `O=C1OCC(N2CCCCC2)=C1c1cccc(Cl)c1` were more than 100 µg/mL, 7.5 µg/mL (≈ 27 µM), 33.1 µg/mL (≈ 119 µM), 41.6 µg/mL (≈ 150 µM) and 2.8 µM.
Taken in the same sequence, the figures for `O=C1OCC(N2CCOCC2)=C1c1cccc(Cl)c1` were more than 100 µg/mL, 25.7 µg/mL (≈ 91.9 µM), 74.6 µg/mL (≈ 267 µM), 93.1 µg/mL (≈ 333 µM) and 10.8 µM.
In the case of `O=C1OCC(N2CCNCC2)=C1c1cccc(Cl)c1`, the MIC50 in the experiment on Escherichia coli (read-out: MIC50) is more than 100 µg/mL; against Staphylococcus aureus, 37.4 µg/mL (≈ 134 µM); in the experiment with Candida albicans, more than 100 µg/mL; against Bacillus subtilis, more than 100 µg/mL.
With `CN1CCN(C2=C(c3cccc(Cl)c3)C(=O)OC2)CC1`, the MIC50 in the experiment on Escherichia coli (read-out: MIC50) is more than 100 µg/mL; in the experiment with Staphylococcus aureus, 65.2 µg/mL (≈ 223 µM); against Candida albicans it was more than 100 µg/mL; in the experiment on Bacillus subtilis, more than 100 µg/mL.
`O=C1OCC(NCCN2CCOCC2)=C1c1cccc(Cl)c1`: the MIC50 is more than 100 µg/mL in the experiment on Escherichia coli (read-out: MIC50), 3.2 µg/mL (≈ 9.91 µM) in the experiment on Staphylococcus aureus, 21.3 µg/mL (≈ 66 µM) against Candida albicans and 27.9 µg/mL (≈ 86.4 µM) with Bacillus subtilis. For the same molecule, the concentration for half-maximal inhibition (IC50) in experiment [1] stood at 0.86 µM.
As for `CCCNC1=C(c2cccc(Cl)c2)C(=O)OC1`, the MIC50 in the experiment on Escherichia coli (read-out: MIC50) was more than 100 µg/mL; in the experiment on Staphylococcus aureus, 52.4 µg/mL (≈ 208 µM); against Candida albicans it was more than 100 µg/mL; in the experiment with Bacillus subtilis it was more than 100 µg/mL.
With `CCCCNC1=C(c2cccc(Cl)c2)C(=O)OC1`, the MIC50 with Escherichia coli (read-out: MIC50) is more than 100 µg/mL; with Staphylococcus aureus, more than 100 µg/mL; in the experiment with Candida albicans, 9.08 µg/mL (≈ 34.2 µM); against Bacillus subtilis, more than 100 µg/mL.
As to `COc1ccc(C2=C(N3CCCC3)COC2=O)cc1OC`, the MIC50 in the experiment with Escherichia coli (read-out: MIC50), against Staphylococcus aureus, in the experiment with Candida albicans and against Bacillus subtilis was more than 100 µg/mL throughout.
`COc1ccc(C2=C(N3CCCCC3)COC2=O)cc1OC`: the MIC50 with Escherichia coli (read-out: MIC50), against Staphylococcus aureus, with Candida albicans and with Bacillus subtilis was more than 100 µg/mL each time.
For `COc1ccc(C2=C(N3CCOCC3)COC2=O)cc1OC`, the MIC50 in the experiment with Escherichia coli (read-out: MIC50), in the experiment with Staphylococcus aureus, against Candida albicans and in the experiment on Bacillus subtilis was more than 100 µg/mL in each case.
Consider `COc1ccc(C2=C(N3CCNCC3)COC2=O)cc1OC`, for which the MIC50 with Escherichia coli (read-out: MIC50), with Staphylococcus aureus, with Candida albicans and with Bacillus subtilis was more than 100 µg/mL in each case.
For the molecule `COc1ccc(C2=C(NC3CCCCC3)COC2=O)cc1OC`, the MIC50 in the experiment with Escherichia coli (read-out: MIC50), in the experiment with Staphylococcus aureus, in the experiment on Candida albicans and in the experiment with Bacillus subtilis was more than 100 µg/mL in each case.
Consider `COc1ccc(C2=C(NCCN3CCOCC3)COC2=O)cc1OC`, for which the MIC50 with Escherichia coli (read-out: MIC50) is more than 100 µg/mL; in the experiment on Staphylococcus aureus it was 68.3 µg/mL (≈ 196 µM); against Candida albicans, more than 100 µg/mL; against Bacillus subtilis, more than 100 µg/mL.
Turning to `CCCCNC1=C(c2ccc(OC)c(OC)c2)C(=O)OC1`, the MIC50 with Escherichia coli (read-out: MIC50), against Staphylococcus aureus, in the experiment on Candida albicans and in the experiment on Bacillus subtilis was more than 100 µg/mL throughout.
With `COc1ccc(C2=C(NCc3ccccc3)COC2=O)cc1OC`, the MIC50 with Escherichia coli (read-out: MIC50), in the experiment on Staphylococcus aureus, with Candida albicans and against Bacillus subtilis was more than 100 µg/mL each time.
Regarding `CN(C)C1=C(c2cccc(Br)c2)C(=O)OC1`, the MIC50 was more than 100 µg/mL in the experiment on Escherichia coli (read-out: MIC50), 61.4 µg/mL (≈ 218 µM) in the experiment with Staphylococcus aureus, more than 100 µg/mL against Candida albicans and more than 100 µg/mL in the experiment on Bacillus subtilis.
Regarding `NC[C@H]1O[C@H](O[C@H]2[C@H](O)[C@@H](O[C@H]3O[C@H](CO)[C@@H](O)[C@H](N)[C@H]3O)[C@H](N)C[C@@H]2N)[C@H](O)[C@@H](O)[C@@H]1O` [KANAMYCIN], the MIC50 worked out at 1 µg/mL (≈ 2.06 µM) in the experiment on Staphylococcus aureus and 0.43 µg/mL (≈ 0.888 µM) in the experiment with Bacillus subtilis.
For the molecule `CC(=O)N1CCN(c2ccc(OCC3COC(Cn4ccnc4)(c4ccc(Cl)cc4Cl)O3)cc2)CC1` (stereo not given) [KETOCONAZOLE], in the experiment on Candida albicans, the MIC50 worked out at 4.4 µg/mL (≈ 8.28 µM).
In the experiment on Escherichia coli, `CC1(C)S[C@@H]2[C@H](NC(=O)Cc3ccccc3)C(=O)N2[C@H]1C(=O)O` [PENICILLIN G] came in with an MIC50 of 2.5 µg/mL (≈ 7.48 µM).

As a reminder, the IC50 is the concentration needed to halve the response being measured. A low value points to greater potency in that assay. What is called MIC is the smallest concentration in the dilution series that meets the test's criterion for growth inhibition. As a reminder, the MIC50 is an inhibitory concentration at the 50% level, which refers to growth in some studies and to a panel of isolates in others.
